High-throughput results deposited in PubChem by The Scripps Research Institute Molecular Screening Center.
Most compounds without a hit are left out; they make up all but 1.8% or so of the library.
NPY Y1 blocker: NPY-Y1 receptor antagonists, primary screen, cell-based; AID 1040, 2008; inhibition, % at 3.6 µM; HEK293-CNG Y1 cells, membrane potential fluorescence; NPY at EC95, then isoproterenol; 200,000 compounds, 1% hits;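 active = inhibition above the campaign mean inhibition of all tested compounds plus 3 SD, cut at about 20% in these data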
Target sequence (P25929 whole entry, looked up): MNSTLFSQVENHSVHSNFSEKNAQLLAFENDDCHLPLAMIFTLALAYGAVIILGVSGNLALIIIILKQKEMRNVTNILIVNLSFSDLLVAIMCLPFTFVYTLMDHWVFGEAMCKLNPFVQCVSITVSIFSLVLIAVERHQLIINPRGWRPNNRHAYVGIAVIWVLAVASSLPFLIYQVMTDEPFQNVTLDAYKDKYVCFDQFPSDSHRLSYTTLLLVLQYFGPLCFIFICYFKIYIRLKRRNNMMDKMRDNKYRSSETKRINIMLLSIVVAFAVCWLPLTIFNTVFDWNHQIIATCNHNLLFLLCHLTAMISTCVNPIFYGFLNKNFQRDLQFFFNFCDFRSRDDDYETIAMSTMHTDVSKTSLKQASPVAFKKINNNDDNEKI
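Material: HEK293 Y1/CNG channel cell line | Also added: NPY (25 nM), isoproterenol (1 µM), Ro 20-1724 (25 µM) | Compound: One concentration, 3.6 µM, in 0.4% DMSO | Schedule: 3 h dye uptake, 1 h room-temperature compound, 45 min post-isoproterenol | Signal: Membrane-potential fluorescent dye readout | Read-out: % inhibition of NPY effect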
NPY-Y2 PAM-ag: NPY-Y2 potentiators or agonists, primary screen, cell-based; cells expressing NPY-Y2, potentiator/agonist read-out; activation, % at 3.6 µM; 220,000 compounds, 0.45% hits; Neuropeptide Y receptor type 2 (Homo sapiens), P49146; in the data active = activation above about 27%;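 also: cells stimulated with NPY near EC25 plus isoproterenol at EC100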
Target sequence (P49146 whole entry, looked up): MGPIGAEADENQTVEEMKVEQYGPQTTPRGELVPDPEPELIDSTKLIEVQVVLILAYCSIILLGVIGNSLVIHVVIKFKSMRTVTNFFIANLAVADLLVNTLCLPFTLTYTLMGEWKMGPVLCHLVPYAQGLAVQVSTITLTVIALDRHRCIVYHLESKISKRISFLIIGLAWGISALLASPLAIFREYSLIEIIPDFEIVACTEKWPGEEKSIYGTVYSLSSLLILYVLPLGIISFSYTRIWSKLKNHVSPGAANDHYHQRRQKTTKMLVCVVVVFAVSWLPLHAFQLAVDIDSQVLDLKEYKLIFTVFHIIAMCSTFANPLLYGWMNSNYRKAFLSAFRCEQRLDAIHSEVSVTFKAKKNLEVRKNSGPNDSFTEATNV
NPY Y2 blocker: NPY-Y2 receptor antagonists, primary screen, cell-based | Neuropeptide Y receptor type 2 (Homo sapiens), P49146 | NPY-Y2 expressing cells, antagonist mode | inhibition, % at 2.7 µM | 140,000 compounds, 0.99% hits
NPY1 pot ag: NPY-Y1 receptor potentiators or agonists, primary screen, cell-based; activation, % at 3.6 µM; 220,000 compounds, 0.37% hits; NPY-Y1 expressing cells, potentiator/agonist activation; AID 1304, 2008; in the data active = activation above about 33%, passing the limit was not always enough;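 also: cells stimulated with NPY at EC10 then isoproterenol at EC100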
NPY-Y1 ant conf: NPY-Y1 receptor antagonists, retest of hits, confirmation, HEK293-CNG cells, membrane potential fluorescence, triplicate; shares compounds with NPY Y1 blocker; cAMP; NPY challenge against isoproterenol-raised cAMP; inhibition, % at 3.6 µM; 1,200 compounds, 21% hits; in the data active = inhibition above about 20%
NPY2 antag ctr: NPY-Y2 receptor antagonists, selectivity check, confirmation, counter-screen for NPY-Y1 antagonist project, HEK293-CNG cells, membrane potential fluorescence, triplicate; shares compounds with NPY Y1 blocker; antagonism; cells given NPY, then isoproterenol; inhibition, % at 3.6 µM; 1,200 compounds, 28% hits
NPY-Y1 confirm: NPY-Y1 potentiators or agonists, confirmation, cell-based | shares compounds with NPY1 pot ag | cell-based NPY-Y1 potentiator/agonist assay | activation, % at 3.6 µM | 280 compounds, 20% hits | AID 1546, 2009; in the data active = activation above about 45%;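 also: cells challenged with NPY at its EC10 plus isoproterenol stimulus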
NPY-Y2 counter: NPY-Y2 potentiators or agonists, counter-screen for NPY-Y1 potentiator project, cell-based, fluorescence | AID 1649, 2009 | shares compounds with NPY1 pot ag | HEK293-CNG cells, membrane-potential fluorescence (FLIPR), 1536-well | 280 compounds, 20% hits | activation, % at 3.6 µM; in the data active = activation above about 33%
NPY-Y1 agonist: NPY-Y1 direct agonists without NPY, confirmation, counter-screen for NPY-Y1 potentiator project, cell-based, fluorescence. 280 compounds, 50% hits. shares compounds with NPY1 pot ag. activation, % at 3.6 µM. HEK293 Y1-CNGC, membrane potential fluorescence, agonist mode. AID 1697, 2009;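 active = percent activation above the mean of DMSO-only control wells plus 3 SD of those wells, cut at about 18% in these data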;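 also: cells challenged with isoproterenol plus Ro 20-1724 with no NPY in test wells; Y1 agonism lowers isoproterenol-driven cAMP and reduces probe fluorescence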
NPY-Y2 ag: NPY-Y2 direct agonists without NPY, counter-screen for NPY-Y1 potentiator project, cell-based, fluorescence; shares compounds with NPY1 pot ag; HEK293 Y2-CNGC, membrane potential fluorescence, agonist mode; activation, % at 3.6 µM; 280 compounds, 67% hits; AID 1698, 2009;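 active = activation above the solvent-only control wells' mean plus 3 SD, cut at about 11% in these data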;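 also: agonism lowers cAMP so well fluorescence drops in active wells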
CNGC inh 2: CNGC cAMP sensor activity inhibitors, counter-screen for NPY-Y1 potentiator/agonist project, cell-based, HEK293-CNG parental, membrane potential fluorescence, Y1 set; shares compounds with NPY1 pot ag; isoproterenol cAMP; inhibition, % at 3.6 µM; 280 compounds, 42% hits; AID 1704, 2009;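 active = inhibition above the mean of stimulated solvent-only control wells plus 3 SD, cut at about 22% in these data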
Each line names hits and unclear results; the compound was inactive in the other large screens (follow-up assays come after a bar, where shown). Rule as the data show it, unless noted: active = inhibition above about 17%; inactive = the rest.

CC(C)N=c1scc(-c2cccs2)n1/N=C/c1ccc(O)c(O)c1O	NPY1 pot ag 52 | NPY-Y1 confirm 51 | NPY-Y2 counter 39 | NPY-Y1 agonist 53 | NPY-Y2 ag 26 | CNGC inh 2 inactive
Cc1cccc(C)c1Nc1c(-c2ccccn2)nc2ccccn12	NPY1 pot ag 46.1 (no result: NPY Y2 blocker) | NPY-Y1 confirm 47.8 | NPY-Y2 counter 33.6 | NPY-Y1 agonist 39.3 | NPY-Y2 ag 41.0 | CNGC inh 2 30.5
COc1ccccc1N(CC(=O)Nc1cccc(C(F)(F)F)c1)S(C)(=O)=O	none (no result: NPY Y2 blocker)
C/C(=N\Nc1ccc(C(=O)c2c(C)cc3ccccn23)cc1[N+](=O)[O-])c1ccc(O)cc1	NPY1 pot ag 61.8 (no result: NPY Y1 blocker, NPY Y2 blocker) | NPY-Y1 confirm inactive | NPY-Y2 counter inactive | NPY-Y1 agonist inactive | NPY-Y2 ag 12.4 | CNGC inh 2 inactive
Cc1cccnc1NC1CCCCC1	none (no result: NPY Y2 blocker)
Cc1ccc(NC(=O)COC(=O)C(CC(C)C)N2C(=O)C3CC=CCC3C2=O)c(C)c1 (stereo not given)	none
Cc1nc(-c2cccc(-c3noc(C)n3)c2)no1	NPY1 pot ag 38 | NPY-Y1 confirm inactive | NPY-Y2 counter inactive | NPY-Y1 agonist inactive | NPY-Y2 ag inactive | CNGC inh 2 inactive
O=C(CN1c2ccccc2Sc2ccccc21)NNC(=O)Nc1cccc(Cl)c1	NPY1 pot ag 50.0 (no result: NPY Y1 blocker, NPY Y2 blocker) | NPY-Y1 confirm 47.9 | NPY-Y2 counter inactive | NPY-Y1 agonist 45.5 | NPY-Y2 ag 36.2 | CNGC inh 2 39.9
O=C(c1sc2cc([N+](=O)[O-])ccc2c1Cl)N1CCOCC1	none
Cc1cc(C)n(-c2ccc(C(=O)Nc3cc(S(=O)(=O)N(C)C)ccc3Cl)cc2)n1	none
COc1ccc(Nc2ccnc3ccccc23)cc1	none
COc1cccc(OCCOc2c(OC)cccc2OC)c1	none
C[C@H](N=C1NS(=O)(=O)c2ccccc21)C(=O)OCc1cc([N+](=O)[O-])cc2c1OCOC2	none (no result: NPY Y1 blocker, NPY Y2 blocker)
CC(=O)OC1COC(OC2C(O)C(C)OC(OC3C(OC4CCC5(C)C(CCC6(C)C5CC=C5C7CC(C)(C)CCC7(C(=O)O)CCC56C)C4(C)CO)OCC(O)C3O)C2O)C(O)C1OC(C)=O (stereo not given)	NPY Y1 blocker 23.1, NPY1 pot ag 60.2 (no result: NPY Y2 blocker) | NPY-Y1 ant conf 22.3 | NPY2 antag ctr inactive | NPY-Y1 confirm 83.4 | NPY-Y2 counter 67.9 | NPY-Y1 agonist 57.6 | NPY-Y2 ag 61.6 | CNGC inh 2 47.3
CCN(CCS(=O)(=O)c1ccc(Cl)cc1)C(=O)Nc1ccc(Cl)cc1	none (no result: NPY Y1 blocker, NPY Y2 blocker)
CC(=O)NC12CC3CC(C1)CC(C(=O)OCC(=O)Nc1ncc(Cl)c(C)c1Cl)(C3)C2	NPY1 pot ag 45 | NPY-Y1 confirm inactive | NPY-Y2 counter inactive | NPY-Y1 agonist inactive | NPY-Y2 ag inactive | CNGC inh 2 inactive
CN(C)S(=O)(=O)c1ccc(S(=O)(=O)N(Cc2ccco2)Cc2ccccc2Cl)cc1	NPY1 pot ag 38 | NPY-Y1 confirm inactive | NPY-Y2 counter inactive | NPY-Y1 agonist inactive | NPY-Y2 ag inactive | CNGC inh 2 inactive
CCN1C(=O)/C(=C/C=C2\N(CC)c3cc(S(=O)(=O)N(C)C)ccc3N2c2ccccc2)SC1=S	NPY1 pot ag 50.4 (no result: NPY Y1 blocker, NPY Y2 blocker) | NPY-Y1 confirm 56.8 | NPY-Y2 counter 51.7 | NPY-Y1 agonist 50.9 | NPY-Y2 ag 62.5 | CNGC inh 2 39.2
O=C(Cc1ccccc1)Nc1scc(-c2ccccc2)c1C(=O)N1CCOCC1	none
Cc1ccccc1OCC(O)CN1CCN(CC(O)COc2ccccc2C)CC1 (stereo not given)	NPY1 pot ag 40.1 (no result: NPY Y2 blocker) | NPY-Y1 confirm inactive | NPY-Y2 counter inactive | NPY-Y1 agonist 31.1 | NPY-Y2 ag 15.6 | CNGC inh 2 inactive
CCn1ncc(Br)c1C(=O)Nc1ccc(F)c([N+](=O)[O-])c1	NPY1 pot ag 45 | NPY-Y1 confirm inactive | NPY-Y2 counter 39 | NPY-Y1 agonist 40 | NPY-Y2 ag 27 | CNGC inh 2 36
COc1ccc(CN2C(=O)c3ccccc3C2C(=O)NC2CCCC(C)C2C)c(OC)c1 (stereo not given)	NPY Y1 blocker 36 (no result: NPY Y2 blocker) | NPY-Y1 ant conf inactive | NPY2 antag ctr inactive
CC(C)N=C1NN=C(c2cccs2)CS1	none (no result: NPY Y2 blocker)
CC1CCN(c2nc(-c3ccccc3O)nc3ccccc23)CC1	none
Cc1ccc(S(=O)(=O)Nc2nc3ccccc3nc2Nc2cccc(S(=O)(=O)N3CCCC3)c2)cc1	NPY1 pot ag 45 (no result: NPY Y2 blocker) | NPY-Y1 confirm 74 | NPY-Y2 counter 71 | NPY-Y1 agonist 67 | NPY-Y2 ag 65 | CNGC inh 2 44
COc1ccccc1NS(=O)(=O)c1cc(N/C(=N\S(=O)(=O)c2ccccc2)c2ccc(F)cc2)ccc1Cl	NPY1 pot ag 43 | NPY-Y1 confirm inactive | NPY-Y2 counter inactive | NPY-Y1 agonist 25 | NPY-Y2 ag 24 | CNGC inh 2 43
O=C(Nc1ccccc1)C1CC=CCC1C(=O)OCC1CCCO1 (stereo not given)	NPY1 pot ag 55 | NPY-Y1 confirm inactive | NPY-Y2 counter inactive | NPY-Y1 agonist inactive | NPY-Y2 ag inactive | CNGC inh 2 inactive
COc1ccc(NC(C)=O)cc1CNC(=O)COc1c(C)c(C)cc(C)c1C	none
O=C(Nc1ccccc1N1CCOCC1)c1cc(-c2ccncc2)nc2ccccc12	none (no result: NPY Y2 blocker)
CC1CCC(C(C)C)C(OCC(O)CN2CCCC(C)C2)C1 (stereo not given)	NPY Y1 blocker 28.5, NPY1 pot ag 47.3 (no result: NPY Y2 blocker) | NPY-Y1 ant conf 26.8 | NPY2 antag ctr 21.3 | NPY-Y1 confirm inactive | NPY-Y2 counter inactive | NPY-Y1 agonist inactive | NPY-Y2 ag 13.8 | CNGC inh 2 inactive
